The values that follow come from ChEMBL document CHEMBL1140566, “Discovery of novel isoxazolines as anti-tuberculosis agents” (Bioorg Med Chem Lett, 2007).

SMILES strings stand for the structures. Converted amounts (≈) assume the structure as drawn. Bounds are passed on as bounds.

The subject of data set [1] is Mycobacterium tuberculosis. Kind of data set: Antituberculosis activity against Mycobacterium tuberculosis by microbroth dilution method. The class given is functional. A digest of the protocol:
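M. tuberculosis susceptibility was measured by microbroth dilution and reported as MIC90 in μg/mL.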

In data set [2] the test system is Mycobacterium tuberculosis. Kind of data set: Antituberculosis activity in Mycobacterium tuberculosis infected rat assessed as reduction of colony formation. The class given is functional.
Data set [3] can be described thus: Solubility at pH 6.0 by shake-flask method. The class given is physicochemical. The note with it: buffer. The method in brief:
(§1)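 Aqueous solubility was determined by a miniaturized shake-flask method at pH 6.0 and at pH 7.4, reported in mg/L.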

A short description of data set [4]: Solubility at pH 7.4 by shake-flask method. The class given is physicochemical. Conditions: buffer. A digest of the protocol:
as §1

Data set [5] can be described thus: Protein binding in rat. The class given is ADME, organism-based. Conditions: plasma, read-out: PB (converted). The method in brief:
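Plasma protein binding was measured by equilibrium dialysis in RED devices and reported as percent bound.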

Data set [6] can be described thus: Stability in rat liver microsomes after 90 mins. The class given is ADME, Microsome. Conditions: read-out: Stability. A digest of the protocol: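 Compounds were incubated with pooled rat liver microsomes and loss of parent was monitored. Intact parent was quantified by LC-MS/MS and reported as % remaining at 90 min.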
For orientation: Liver microsomes are a subcellular fraction often used to study metabolism.

Data set [7] is described as follows: Clearance in rat at 100 mg/kg, po. Set-up: dose 100 mg/kg, route oral. Conditions: in vivo. The class given is ADME, organism-based. The method in brief: (§2)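 Rats were given single doses at 10 mg/kg intravenously or 100 mg/kg orally. Half-life, AUC to infinity (μg·hr/L), volume of distribution (L/kg) and clearance (L/hr/kg) were derived for each route. Oral bioavailability was calculated relative to the IV dose.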

The nature of data set [8]: Half life in rat at 100 mg/kg, po. The class given is ADME, organism-based. Set-up: dose 100 mg/kg, route oral. Conditions: in vivo. A digest of the protocol: as §2
Data set [9] in a line: Bioavailability in rat at 100 mg/kg, po. The class given is ADME, organism-based. The note with it: in vivo. A digest of the protocol:
as §2

Data set [10] in a line: Volume of distribution in rat at 10 mg/kg, iv. The class given is ADME, organism-based. Set-up: dose 10 mg/kg, route intravenous. The note with it: in vivo. A digest of the protocol:
as §2

A short description of data set [11]: Half life in rat at 10 mg/kg, iv. The class given is ADME, organism-based. Also on record: dose 10 mg/kg, route intravenous. Conditions: in vivo. The method in brief:
as §2

For the next data set, the system named is Rattus norvegicus. Kind of data set: Volume of distribution in rat at 100 mg/kg, po. The class given is ADME, organism-based. Also on record: dose 100 mg/kg, route oral. Conditions: in vivo. The method in brief: as §2
Data set [12] can be described thus: Clearance in rat at 10 mg/kg, iv. The class given is ADME, organism-based. Set-up: dose 10 mg/kg, route intravenous. The note with it: in vivo. A digest of the protocol:
as §2

Data set [13] can be described thus: AUC (0 to infinity) in rat at […]. Set-up: time infinity. The class given is ADME, organism-based. The note with it: plasma.
The nature of data set [14]: AUC (0 to infinity) in rat at 10 mg/kg, iv. The class given is ADME, organism-based. Set-up: time infinity, dose 10 mg/kg, route intravenous. The note with it: plasma. A digest of the protocol: as §2

One may read the MIC90 as the lowest concentration that inhibits either 90% of growth or 90% of the strains tested, depending on the study. Consider `c1ccc(CN2CCN(c3ccc(C4CC(c5ccncc5)=NO4)cc3)CC2)cc1` (stereo not given), for which the MIC90 in data set [1] was found to be 50000 ng/mL (≈ 125 µM).

For the molecule `c1ccc(CN2CCN(c3ccc(C4CC(c5ccccn5)=NO4)cc3)CC2)cc1` (stereo not given), in [1], the MIC90 is greater than 200000 ng/mL.

Regarding `NNC(=O)c1ccncc1` [ISONIAZID], the MIC90 in [1] came to 25 ng/mL (≈ 0.182 µM). Further, in data set [2], the Log10 cfu is 3.98.

With `CCCC1=NOC(c2ccc(N3CCN(Cc4ccccc4)CC3)cc2)C1` (stereo not given), the MIC90 in data set [1] is greater than 200000 ng/mL.

A word on the thermodynamic solubility: it is solubility found after equilibrating the solid with the medium. In general, Solubility refers to the concentration that dissolves in the medium under given conditions. Read a low Solubility as a poorly soluble substance. In turn, `O=[N+]([O-])c1ccc(C2=NOC(c3ccc(N4CCCCC4)cc3)C2)o1` (stereo not given) yielded a solubility (thermodynamic) in data set [3] of 0.017 µg/mL (≈ 0.0498 µM). This molecule came in with a Solubility in data set [4] of 0.014 µg/mL (≈ 0.041 µM). In data set [1], the MIC90 is 1.56 ng/mL (≈ 0.00457 µM). Also, the fraction unbound in data set [5] was 0.012. Besides, the remaining at 1.5 h in data set [6] is 6%.

`O=[N+]([O-])c1ccc(C2=NOC(c3ccc(N4CCN(Cc5ccccc5)CC4)cc3)C2)cc1` (stereo not given): the MIC90 in data set [1] is greater than 200000 ng/mL.

One may read the CL/F as the apparent clearance, not corrected for the fraction that reaches the circulation. A word on the half-life: it is how long it takes for the measured level to halve. Read a high half-life as slow decline. As usually defined, the bioavailability is the share of a dose that reaches the circulation, judged against a reference dose that is usually intravenous. Low readings indicate poor availability, high ones good availability. As usually defined, the clearance is the rate of elimination divided by the concentration. Read a low clearance as a low capacity for elimination. Broadly, the AUC(0-inf) is the area under the concentration-time curve extrapolated to infinity. Low readings indicate low exposure, high ones high exposure. Consider `O=[N+]([O-])c1ccc(C2=NOC(c3ccc(N4CCN(Cc5ccccc5)CC4)cc3)C2)o1` (stereo not given), for which the CL/F in data set [7] is 26.3 mL/min/kg. Besides, the figures for the half-life in data set [8] and in data set [11] were 4.2 h and 2.6 h, respectively. For the same molecule, the bioavailability in [9] came to 34.5%. The results for the Vd (in data set [10]; in the data set on Rattus norvegicus) were 2 L/kg and 9.3 L/kg, respectively. Further, the thermodynamic solubility in data set [3] was 3.34 µg/mL (≈ 7.72 µM); in [4] it was 0.236 µg/mL (≈ 0.546 µM). In data set [12], this molecule gave a clearance of 8.83 mL/min/kg. Besides, in data set [1], the MIC90 is 0.05 ng/mL (≈ 0.000116 µM). For the same molecule, the Log10 cfu in data set [2] turned out to be 0.64. Besides, in data set [5], the fraction unbound was 0.001. Moreover, the remaining at 1.5 h in [6] was found to be 31%. The AUC(0-inf) in data set [13] is 65900 ng·h/mL; in data set [14] it was 19100 ng·h/mL.

In data set [1], `CC(C)(C)OC(=O)N1CCN(c2ccc(C3CC(c4ccc([N+](=O)[O-])o4)=NO3)cc2)CC1` (stereo not given) gave an MIC90 of 0.1 ng/mL (≈ 0.000226 µM).

In data set [1], `CCOC(=O)C1=NOC(c2ccc(N3CCN(Cc4ccccc4)CC3)cc2)C1` (stereo not given) came in with an MIC90 of 1560 ng/mL (≈ 3.96 µM).

Take `CCOC(=O)N1CCN(c2ccc(C3CC(c4ccc([N+](=O)[O-])o4)=NO3)cc2)CC1` (stereo not given): the solubility (thermodynamic) in [3] turned out to be 4 µg/mL (≈ 9.65 µM); in [4] it was 3.6 µg/mL (≈ 8.69 µM). The molecule further registered an MIC90 in [1] of 0.1 ng/mL (≈ 0.000241 µM). Besides, the Log10 cfu in data set [2] is 0.59. For the same molecule, in [5], the fraction unbound is 0.01. In addition, the remaining at 1.5 h in data set [6] was determined as 12%.

Consider `CC(C)NC(=O)N1CCN(c2ccc(C3CC(c4ccc([N+](=O)[O-])o4)=NO3)cc2)CC1` (stereo not given), for which the thermodynamic solubility stood at 27.7 µg/mL (≈ 64.8 µM) in data set [3] and 20 µg/mL (≈ 46.8 µM) in data set [4]. Moreover, the MIC90 in [1] came to 0.2 ng/mL (≈ 0.000468 µM). The Log10 cfu in data set [2] stood at 0.83. For the same molecule, the fraction unbound in [5] is 0.027. Moreover, the remaining at 1.5 h in data set [6] came to 26%.
